V-ATPase pH: regulators of yeast V-ATPase proton transport | 350,000 compounds, 0.37% hits | response, % at 10 µM | S. cerevisiae, pHLuorin cytosolic pH fluorescence; in the data active = response mostly above about 7.3%, no sharp cut-off; inactive = mostly below about 5.4%; note: actives read high
T cruzi repl: blocks replication of Trypanosoma cruzi. inhibition, % (no concentration beside the values). T. cruzi beta-gal in NIH3T3, luminescence, 90 h. 300,000 compounds, 1.4% hits;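 active = mean inhibition across valid replicates above about 55%, limit read from the data; inconclusive = mean below that limit but half or more replicates reach it; inactive = mean below it, under half of replicates reach it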;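 note: signal also drops with host cell toxicity which is not excluded here; 0% = plate median of DMSO wells and 100% = zero luminescence signal; higher percent means less beta-gal luminescence so fewer parasites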
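Assay system: NIH/3T3 fibroblasts plus reporter T. cruzi. Amount: NIH/3T3 cells, 5,000 per well. Buffer or medium: DMEM, 2% fetal bovine serum. Doses: compound pinned at 50 nL/well, DMSO. Schedule: ≥90 h infection period, 3 h prior cell attachment. Signal: luminescent β-galactosidase signal after 60 min lysis. Read-out: parasite load inhibition, %.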
Yeast superoxide: caloric restriction mimetics inhibiting age-related superoxide in yeast | AID 2690 | superoxide response (% of plate mean), % at 10 µM | S. cerevisiae aged cells, superoxide DHE fluorescence; hits give low values | 330,000 compounds, 0.18% hits;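 active = superoxide response under a set limit, about three screen SD below normal, cut at about 65% in these data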;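 note: yeast aged for seven days with compound at 30 °C before DHE staining; 100% = average MFI of all compound-treated wells on the plate with controls excluded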
AI-2 QS modul: modulates the Vibrio harveyi AI-2 quorum sensing system. Vibrio harveyi JMH597 AI-2 luminescence/OD600 ratio, 9 h; hits give low values; strain lacks LuxN and CqsS sensors; 0 = neutral-control median. activity change, % at 7.5 µM. 300,000 compounds, 0.4% hits; in the data active = activity change below about -75%, passing the limit was not always enough; inconclusive = no clear call, values can overlap the other calls;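 note: luminescence divided by OD600 gain over 9 h not by final OD600 alone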
NRP1-CendR mod: NRP-1/CendR interaction modulation. O14786. FAM-RPARPAR peptide binding to NRP-1, fluorescence polarization. inhibition, % at 25 µM. 360,000 compounds, 0.85% hits. AID 602438;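 active = inhibition or corrected inhibition above about 18%, plus a signal ratio from 0.5 to 1.5, limit read from the data, passing the limit was not always enough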
HIF activator: HIF pathway transcriptional activation; activation, % at 7.5 µM (by protocol); U2OS HRE-luciferase reporter, luminescence; normalized: DMSO 0%, desferrioxamine 100%; 300,000 compounds, 0.32% hits;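 active = mean activation of at least 10% of the iron chelator positive control signal, with at least half of replicates also reaching 10%; inconclusive = mean and replicate majority disagree about reaching 10%; inactive = mean and most replicates under 10%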
Active calls of the source: *. Rows were chosen to be rich in hits. Some 3% of all compounds tested hit in one or more screens of this group.

`Cc1[nH]c2ccc3ncccc3c2c1C` gave V-ATPase pH 4.1, T cruzi repl 5.5, Yeast superoxide 91.9, AI-2 QS modul 1.5, NRP1-CendR mod -9.0 and HIF activator 1.1.
Screening COc1cc(C2Nc3ccccc3NC3=C2C(=O)CC(C)(C)C3)cc(OC)c1OC (centres undefined) returned V-ATPase pH -1.5, T cruzi repl -4.2, Yeast superoxide 111.8, AI-2 QS modul -0.6, NRP1-CendR mod 5.5 and HIF activator 1.2.
Screening Cc1cc(/C=C2/NC(=O)N(Cc3ccccc3F)C2=O)c(C)n1C(C)C returned V-ATPase pH 2.4, T cruzi repl 56.6*, Yeast superoxide 102.6, AI-2 QS modul 18.8, NRP1-CendR mod -9.1 and HIF activator 0.3.
For CC1(c2nnc(-c3ccccc3)o2)CC(c2cccc(Cl)c2)=NO1 (centres undefined) the results were V-ATPase pH -0.4, T cruzi repl -15.6, Yeast superoxide 100.8, AI-2 QS modul 7.3, NRP1-CendR mod 3.9 and HIF activator -1.3.
`CN1CCC(N(C)C(=O)c2sc3cc(F)ccc3c2Cl)CC1` gave V-ATPase pH -3.1, T cruzi repl 78.0*, Yeast superoxide 110.8, AI-2 QS modul 12.8, NRP1-CendR mod -2.9 and HIF activator 0.0.
For CCCC1CC(CSC(=N)N)OC1=O (centres undefined) the results were V-ATPase pH 1.7, T cruzi repl -11.2, Yeast superoxide 113.3, AI-2 QS modul 0.4, NRP1-CendR mod 27.2* and HIF activator 0.0.
`Cc1ccc(C)c(NC(=O)CN2C(=O)NC(C)(c3ccc4c(c3)OCCO4)C2=O)c1` (centres undefined) gave V-ATPase pH 2.3, Yeast superoxide 78.0 and NRP1-CendR mod -15.0.
`O=C(NCc1ccco1)C(c1ccccc1F)N(Cc1cccnc1)C(=O)Cn1nnc2ccccc21` (centres undefined) gave V-ATPase pH -1.3, T cruzi repl 66.4*, Yeast superoxide 102.4, AI-2 QS modul 14.6, NRP1-CendR mod 9.5 and HIF activator -0.3.
For Cc1ccc(S(=O)(=O)Cn2nnnc2CN2CCOCC2)cc1 the results were V-ATPase pH -0.2, T cruzi repl -9.4, Yeast superoxide 105.0, AI-2 QS modul -1.4, NRP1-CendR mod -2.5 and HIF activator 0.4.
For CC(C)[C@H](NC(=O)c1ccccc1Cl)C(=O)Nc1nc(-c2ccccn2)cs1 the results were V-ATPase pH -0.8, T cruzi repl 65.9*, Yeast superoxide 112.5, AI-2 QS modul 45.6, NRP1-CendR mod -10.6 and HIF activator 20.0*.
`CCOC(=O)Cc1csc(NC(=O)Nc2ccc(Cl)cc2)n1` gave V-ATPase pH -1.2, T cruzi repl -3.5, Yeast superoxide 118.8, AI-2 QS modul 23.4, NRP1-CendR mod 26.4* and HIF activator 0.9.
Screening COc1ccc(NC(=O)c2c(Cl)nc3ccccn23)cc1 returned V-ATPase pH -2.3, T cruzi repl 2.4, Yeast superoxide 117.6, AI-2 QS modul 10.5, NRP1-CendR mod 6.1 and HIF activator 1.2.
For CC(C)=CCC/C(C)=C/COc1c2occc2cc2ccc(=O)oc12 the results were V-ATPase pH 2.3, Yeast superoxide 117.3 and NRP1-CendR mod 5.4.
`CCc1cccc2c(C(=O)COC(=O)c3cnc(C)cn3)c[nH]c12` gave V-ATPase pH 6.0, Yeast superoxide 89.3 and NRP1-CendR mod 7.0.
Screening O=C(Nc1ccc(Cl)cc1Cl)c1cccc(N2C(=O)C=CC2=O)c1 returned V-ATPase pH 77.9*, T cruzi repl inconclusive, Yeast superoxide 72.0, AI-2 QS modul -0.3, NRP1-CendR mod -1.2 and HIF activator 0.3.
Screening O=C(NC1(O)C(=O)c2ccccc2C1=O)c1c(Cl)cccc1Cl returned V-ATPase pH -1.5, T cruzi repl -14.3, Yeast superoxide 94.7, AI-2 QS modul 38.6, NRP1-CendR mod 10.9 and HIF activator 0.0.
`O=C(/C=C/c1cccc(F)c1)NC1CCN(Cc2ccccc2)CC1` gave V-ATPase pH 1.7, T cruzi repl 55.4*, Yeast superoxide 106.7, AI-2 QS modul 17.2, NRP1-CendR mod 4.1 and HIF activator 0.9.
For CCCCCn1c(NC(=O)c2ccco2)c(S(=O)(=O)c2ccc(C)cc2)c2nc3ccccc3nc21 the results were V-ATPase pH 0.1, T cruzi repl 55.3*, Yeast superoxide 102.1, AI-2 QS modul -1.9, NRP1-CendR mod -16.1 and HIF activator 1.6.
`O=C1OCc2cc(NC(=O)C34CC5CC(CC(C5)C3)C4)ccc21` gave V-ATPase pH 0.6, T cruzi repl -4.9, Yeast superoxide 91.7, AI-2 QS modul 18.7, NRP1-CendR mod -9.0 and HIF activator 827.8*.
`CC1(c2nnc(-c3ccc(F)cc3)o2)CC(c2ccc(F)cc2)=NO1` (centres undefined) gave V-ATPase pH 4.4, T cruzi repl -4.3, Yeast superoxide 98.7, AI-2 QS modul 18.9, NRP1-CendR mod 24.5* and HIF activator -0.4.
`COc1ccc(-n2nc([N+](=O)[O-])c(=NCCc3ccccc3)n2O)cc1` gave V-ATPase pH -0.1, T cruzi repl 31.0, Yeast superoxide 94.5, AI-2 QS modul 37.1, NRP1-CendR mod -6.2 and HIF activator 1.4.
Screening CC1CCCN(S(=O)(=O)c2cc(Cl)ccc2Cl)C1 (centres undefined) returned V-ATPase pH 3.1, T cruzi repl 0.5, Yeast superoxide 97.6, AI-2 QS modul 3.5, NRP1-CendR mod 2.5 and HIF activator -0.3.
`CCCSc1ccc([C@H]2N[C@@](C)(C(=O)OC)[C@H]3C(=O)N(C)C(=O)[C@@H]23)cc1OC` gave V-ATPase pH -1.6, T cruzi repl 10.1, Yeast superoxide 101.3, AI-2 QS modul 12.2, NRP1-CendR mod 27.5* and HIF activator 0.3.
`CC(C)(C)NC(=S)NNC(=O)c1ccccc1Cl` gave V-ATPase pH -1.4, T cruzi repl -6.5, Yeast superoxide 107.7, AI-2 QS modul 30.7, NRP1-CendR mod -0.7 and HIF activator 0.3.
For CCC(=O)N1N=C(c2cccs2)CC1c1ccco1 (centres undefined) the results were V-ATPase pH -1.1, T cruzi repl 16.2, Yeast superoxide 119.8, AI-2 QS modul 28.5, NRP1-CendR mod 40.4* and HIF activator 0.0.
`CCOC(=O)c1ccccc1NC1OC(=O)c2ccccc21` (centres undefined) gave V-ATPase pH -4.7, T cruzi repl -11.9, Yeast superoxide 105.7, AI-2 QS modul 54.0, NRP1-CendR mod -0.8 and HIF activator -18.1.

Compound activity as filed in PubChem.
